Source: PubChem BioAssay AID1943 (The Scripps Research Institute Molecular Screening Center, 2009)
In all, about 1,600 compounds went through this assay and about 500 (31%) were called active. This is one part of a sample in which actives are shown more often than they occur. Values without a mark were called inactive.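 How the source made its calls: active means inhibition above the mean of all tested compounds plus 3 SD, cutoff set per campaign (cut at about 36% in these data); inactive means the rest.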

system: Hepatitis C virus NS3 helicase; assay: blockers of HCV NS3 DNA unwinding – biochemical, Cy5 molecular beacon fluorescence, triplicate, confirmation (AID 1943); conditions: at 10.9 µM, active compounds read high
Method in brief: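 assay system = HCV NS3 helicase | medium = MOPS buffer pH 6.5 with MgCl2, DTT, Tween20 and BSA | compound dosing = single nominal final dose of 10.9 µM, DMSO vehicle | incubation = reads at 0 and 60 min post-ATP, 25 °C | detection = Cy5 fluorescence | read-out = % inhibition of unwinding | repeats = triplicate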

SMILES	inhibition
O=C1CC(=O)N(Cc2ccccc2)C(=O)N1CCCCCCN1C(=O)CC(=O)N(Cc2ccccc2)C1=O	55.3% (active)
CC(C)n1c(=O)c(C=Nc2ccc(Br)cc2)c(O)n(Cc2ccco2)c1=O	1.92%
COc1ccc(N2C(=O)/C(=C/c3ccco3)C(=O)NC2=S)cc1	82% (active)
